# Test results taken from ChEMBL document CHEMBL3124806, “Imidazopyridine-fused [1,3]-diazepinones: synthesis and antiproliferative activity” (Eur J Med Chem, 2014).
# Active and inactive are the calls of the source. No cut-off for these calls is given here.
# Columns and labels:
# [1] = molecular target: Cyclin-dependent kinase 2 (Homo sapiens) (UniProt P24941); assay: Inhibition of human CDK2 at 10 uM
# Procedure, shortened: (§1)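 Kinase selectivity panel of 19 protein tyrosine kinases and 30 serine/threonine kinases, run by a contract lab (CEREP). Each compound was tested at a single dose of 10 μM in duplicate.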
# [2] = molecular target: Glycogen synthase kinase-3 beta (Homo sapiens) (UniProt P49841); assay: Inhibition of human GSK3 beta at 10 uM; procedure, shortened: as §1
# MDA-MB-435 [3] = assay: Induction of apoptosis in human MDA-MB-435 cells assessed as nuclei fragmentation at 5 uM after 20 hrs by Hoechst 33342 staining-based phase-contrast microscopy; type: functional, cell-based
# MDA-MB-435 [4] = assay: Induction of apoptosis in human MDA-MB-435 cells assessed as alterations in stress action fibre aggregation at 5 uM after 20 hrs by Hoechst 33342 staining-based […] microscopy; type: functional, cell-based
# Procedure, shortened: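 MDA-MB-435 cells were grown for 24 h, then treated with or without 5 μM compound for 20 h. Cells were fixed for 20 min and permeabilised with 0.2% Triton X-100 for 4 min at room temperature. Actin was stained with a mouse anti-actin antibody and an Alexa Fluor 568 anti-mouse antibody, each for 1 h at RT. Nuclei were counterstained with Hoechst 33342, and cells were imaged by confocal microscopy.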
# MDA-MB-435 [5] = assay: Induction of apoptosis in human MDA-MB-435 cells assessed as dispersed and rounded cells at 5 uM after 20 hrs by Hoechst 33342 staining-based phase-contrast microscopy; type: functional, cell-based
# Procedure, shortened: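 MDA-MB-435 human melanoma cells were grown in Ham's F12/DMEM (1:1) with 10% FCS and antibiotics at 37 °C under 5% CO₂. Cells were exposed to 5 μM compound or left untreated. They were imaged by phase-contrast microscopy 20 h after treatment.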
# MDA-MB-435 [6] = assay: Cell cycle arrest in human MDA-MB-435 cells assessed as accumulation at S phase at 5 uM after 48 hrs by propidium iodide staining-based FACS analysis (reference value: 22.8%); type: functional
# MDA-MB-435 [7] = assay: Cytotoxicity against human MDA-MB-435 cells at 5 uM after 24 hrs by MTT assay; type: functional
# Procedure, shortened: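 MDA-MB-435 cells in DMEM/Ham's F12 (1:1) with 10% FCS, 37 °C, 5% CO2. Time course at a fixed 5 µM, incubated 8, 16, 24 or 48 h. Viability then read by MTT reduction (0.5 mg/mL, 4 h), formazan dissolved in EtOH/DMSO, absorbance at 540 nm, as percent living cells.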
# [8] = Cytotoxicity against human CAL-1 cells assessed as cell growth at 10 uM after 48 hrs by MTT assay relative to untreated control; type: functional; conditions: CAL1, 48 h, read-out: Activity
# Procedure, shortened: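 CAL1 melanoma cells grown in DMEM with 2 mM L-glutamine and 10% FCS at 37 °C, 5% CO2. Seeded at 10^4 cells/well, grown 24 h, then treated 48 h across 100–0.01 μM (compounds dissolved in medium). Read-out: 0.5 mg mL⁻¹ MTT for 4 h, crystals dissolved in EtOH/DMSO 1:1, absorbance at 540 nm.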
# MCF7 = assay: Cytotoxicity against human MCF7 cells after 48 hrs by SRB assay; type: functional; conditions: MCF7, 48 h
# Procedure, shortened: (§2)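 NCI-60 five-dose testing, 100 to 0.01 µM, under a 48 h continuous-exposure protocol. Growth estimated by SRB protein assay, read spectrophotometrically against untreated controls; IC50 derived from the dose-response.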
# RXF 393 = assay: Cytotoxicity against human RXF393 cells after 48 hrs by SRB assay; type: functional; conditions: RXF 393, 48 h
# Procedure, shortened: (§3)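 NCI-60 five-dose screen: cells exposed continuously for 48 h across 100 to 0.01 µM. Growth or viability estimated by sulforhodamine B protein staining, read spectrophotometrically against untreated controls; IC50 taken from the dose-response.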
# ACHN = assay: Cytotoxicity against human ACHN cells after 48 hrs by SRB assay; type: functional; procedure, shortened: as §2
# A498 = assay: Cytotoxicity against human A498 cells after 48 hrs by SRB assay; type: functional; conditions: A498, 48 h; procedure, shortened: as §2
# 786-0 = assay: Cytotoxicity against human […] cells after 48 hrs by SRB assay; type: functional; conditions: 786-0, 48 h; procedure, shortened: as §2
# [9] = Cytotoxicity against human OVCAR5 cells after 48 hrs by SRB assay; type: functional; conditions: OVCAR-5, 48 h; procedure, shortened: as §3
# [10] = Cytotoxicity against human OVCAR4 cells after 48 hrs by SRB assay; type: functional; conditions: OVCAR-4, 48 h; procedure, shortened: as §3
# OVCAR-3 = assay: Cytotoxicity against human OVCAR3 cells after 48 hrs by SRB assay; type: functional; conditions: OVCAR-3, 48 h; procedure, shortened: as §3
# IGROV-1 = assay: Cytotoxicity against human IGROV1 cells after 48 hrs by SRB assay; type: functional; conditions: IGROV-1, 48 h; procedure, shortened: as §2
# SK-MEL-28 = assay: Cytotoxicity against human SK-MEL-28 cells after 48 hrs by SRB assay; type: functional; conditions: SK-MEL-28, 48 h; procedure, shortened: as §3
# Malme-3M = assay: Cytotoxicity against human MALME-3M cells after 48 hrs by SRB assay; type: functional; procedure, shortened: as §2
# SNB-19 = assay: Cytotoxicity against human SNB19 cells after 48 hrs by SRB assay; type: functional; conditions: SNB-19, 48 h
# Procedure, shortened: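 NCI-60 five-dose mode on the full human tumour line panel. Concentrations ran from 100 to 0.01 µM with 48 h continuous exposure. Growth was estimated by SRB protein staining against untreated controls, and IC50 values were derived from the dose–response.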
# KM12 = assay: Cytotoxicity against human KM12 cells after 48 hrs by SRB assay; type: functional; conditions: KM12, 48 h; procedure, shortened: as §2
# HCT-116 = assay: Cytotoxicity against human HCT116 cells after 48 hrs by SRB assay; type: functional; conditions: HCT-116, 48 h; procedure, shortened: as §2
# NCI-H522 = assay: Cytotoxicity against human NCI-H522 cells after 48 hrs by SRB assay; type: functional; conditions: NCI-H522, 48 h; procedure, shortened: as §3
# NCI-H460 = assay: Cytotoxicity against human NCI-H460 cells after 48 hrs by SRB assay; type: functional; conditions: NCI-H460, 48 h; procedure, shortened: as §3
# HOP-92 = assay: Cytotoxicity against human HOP92 cells after 48 hrs by SRB assay; type: functional; conditions: HOP-92, 48 h; procedure, shortened: as §2
# [11] = read-out: LC50 (the source's name)
# Glycogen synthase kinase-3 beta (Homo sapiens), sequence (P49841 whole entry, looked up, the tested form may be a part): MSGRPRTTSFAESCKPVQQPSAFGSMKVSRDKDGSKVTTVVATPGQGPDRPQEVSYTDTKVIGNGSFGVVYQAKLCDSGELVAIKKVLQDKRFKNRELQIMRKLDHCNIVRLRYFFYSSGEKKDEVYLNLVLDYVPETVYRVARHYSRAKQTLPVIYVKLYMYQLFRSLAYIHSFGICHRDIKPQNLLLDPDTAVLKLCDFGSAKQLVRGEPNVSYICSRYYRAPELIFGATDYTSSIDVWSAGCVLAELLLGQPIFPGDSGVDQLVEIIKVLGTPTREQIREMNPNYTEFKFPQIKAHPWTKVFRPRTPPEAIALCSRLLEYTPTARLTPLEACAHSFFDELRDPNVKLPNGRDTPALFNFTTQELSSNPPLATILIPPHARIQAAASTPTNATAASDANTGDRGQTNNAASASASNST
smiles,measurement,setting,value
C[C@@H]1NC(c2ccc(Br)cc2)=Nc2nc3ccccn3c2C1=O,inhibition,[1],inactive
same,inhibition,[2],inactive
same,Activity,MDA-MB-435 [3],Active
same,Activity,MDA-MB-435 [4],Active
same,Activity,MDA-MB-435 [5],Active
same,Activity,MDA-MB-435 [6],30.8%
same,Activity,MDA-MB-435 [7],10%
same,growth at 10 µM,[8],12%
same,GI50,MCF7,2.99 µM
same,TGI,MCF7,> 100 µM
same,CC50,MCF7; [11],> 100 µM
same,GI50,RXF 393,10.2 µM
same,TGI,RXF 393,51.8 µM
same,CC50,RXF 393; [11],> 100 µM
same,GI50,ACHN,6.75 µM
same,TGI,ACHN,> 100 µM
same,CC50,ACHN; [11],> 100 µM
same,GI50,A498,3.26 µM
same,TGI,A498,38.2 µM
same,CC50,A498; [11],> 100 µM
same,GI50,786-0,28.3 µM
same,TGI,786-0,> 100 µM
same,CC50,786-0; [11],> 100 µM
same,GI50,[9],23.5 µM
same,TGI,[9],> 100 µM
same,CC50,[9]; [11],> 100 µM
same,GI50,[10],17.9 µM
same,TGI,[10],> 100 µM
same,CC50,[10]; [11],> 100 µM
same,GI50,OVCAR-3,3.34 µM
same,TGI,OVCAR-3,17.8 µM
same,CC50,OVCAR-3; [11],> 100 µM
same,GI50,IGROV-1,51.9 µM
same,TGI,IGROV-1,> 100 µM
same,CC50,IGROV-1; [11],> 100 µM
same,GI50,SK-MEL-28,9.51 µM
same,TGI,SK-MEL-28,> 100 µM
same,CC50,SK-MEL-28; [11],> 100 µM
same,GI50,Malme-3M,15.2 µM
same,TGI,Malme-3M,> 100 µM
same,CC50,Malme-3M; [11],> 100 µM
same,GI50,SNB-19,7.45 µM
same,TGI,SNB-19,> 100 µM
same,CC50,SNB-19; [11],> 100 µM
same,GI50,KM12,3.39 µM
same,TGI,KM12,> 100 µM
same,CC50,KM12; [11],> 100 µM
same,GI50,HCT-116,4.04 µM
same,TGI,HCT-116,> 100 µM
same,CC50,HCT-116; [11],> 100 µM
same,GI50,NCI-H522,3.23 µM
same,TGI,NCI-H522,18.4 µM
same,CC50,NCI-H522; [11],> 100 µM
same,GI50,NCI-H460,3.06 µM
same,TGI,NCI-H460,> 100 µM
same,CC50,NCI-H460; [11],> 100 µM
same,GI50,HOP-92,1.16 µM
same,TGI,HOP-92,22.9 µM
same,CC50,HOP-92; [11],> 100 µM
